Results: publication PMC4358770 (Journal of medicinal chemistry, 2010)

Columns and labels:
[1] = cited from earlier work
human NPP3 = target: T1, human NPP3 (Homo sapiens, UniProt O14638); test: NPP3 hydrolysis assay; type: in vitro ADME; conditions: 100 μM ATP (100% reference)
T1 sequence (O14638 1-875): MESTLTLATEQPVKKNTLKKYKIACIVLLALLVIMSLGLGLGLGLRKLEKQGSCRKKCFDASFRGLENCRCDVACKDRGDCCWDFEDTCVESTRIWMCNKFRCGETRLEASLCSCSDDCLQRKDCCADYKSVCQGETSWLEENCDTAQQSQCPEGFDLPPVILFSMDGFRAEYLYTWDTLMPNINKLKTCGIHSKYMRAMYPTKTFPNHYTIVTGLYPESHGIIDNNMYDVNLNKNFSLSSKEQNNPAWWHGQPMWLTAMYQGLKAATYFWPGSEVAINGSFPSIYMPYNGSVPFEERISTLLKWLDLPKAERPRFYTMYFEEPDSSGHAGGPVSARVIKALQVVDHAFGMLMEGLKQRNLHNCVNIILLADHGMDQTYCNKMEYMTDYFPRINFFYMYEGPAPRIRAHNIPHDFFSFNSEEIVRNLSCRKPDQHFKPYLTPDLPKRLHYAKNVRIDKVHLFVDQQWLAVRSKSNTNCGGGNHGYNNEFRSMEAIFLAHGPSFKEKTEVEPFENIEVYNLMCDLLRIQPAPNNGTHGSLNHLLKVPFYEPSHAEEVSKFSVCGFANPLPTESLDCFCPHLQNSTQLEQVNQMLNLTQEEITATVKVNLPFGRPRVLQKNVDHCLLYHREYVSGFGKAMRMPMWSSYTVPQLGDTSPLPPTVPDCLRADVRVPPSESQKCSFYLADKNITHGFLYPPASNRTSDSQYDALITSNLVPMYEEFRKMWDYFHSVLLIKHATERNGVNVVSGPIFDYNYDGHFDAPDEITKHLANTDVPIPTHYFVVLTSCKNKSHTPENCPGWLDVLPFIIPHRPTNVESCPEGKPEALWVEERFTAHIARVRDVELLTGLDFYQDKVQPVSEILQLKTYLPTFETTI

[2] = target: calf intestine alkaline phosphatase (Bos taurus, UniProt P19111); test: Hydrolysis by alkaline phosphatase; conditions: 0.2 mg analogue/77.5 μL, 12.5 units of AP, 37 °C, 3 h
alkaline phosphatase = alkaline phosphatase (Bos taurus, UniProt P19111); test: Hydrolysis by alkaline phosphatase; conditions: bovine, calf intestine alkaline phosphatase, pH 9.8
rabbit IOP = conditions: topically applied to New Zealand white rabbits; cited from earlier work
NTPDase3 = target: T2, NTPDase3 (Homo sapiens, UniProt O75355); test: NTPDase3 hydrolysis assay; type: in vitro ADME; conditions: 100 μM ATP (100% reference)
T2 sequence (O75355 1-529): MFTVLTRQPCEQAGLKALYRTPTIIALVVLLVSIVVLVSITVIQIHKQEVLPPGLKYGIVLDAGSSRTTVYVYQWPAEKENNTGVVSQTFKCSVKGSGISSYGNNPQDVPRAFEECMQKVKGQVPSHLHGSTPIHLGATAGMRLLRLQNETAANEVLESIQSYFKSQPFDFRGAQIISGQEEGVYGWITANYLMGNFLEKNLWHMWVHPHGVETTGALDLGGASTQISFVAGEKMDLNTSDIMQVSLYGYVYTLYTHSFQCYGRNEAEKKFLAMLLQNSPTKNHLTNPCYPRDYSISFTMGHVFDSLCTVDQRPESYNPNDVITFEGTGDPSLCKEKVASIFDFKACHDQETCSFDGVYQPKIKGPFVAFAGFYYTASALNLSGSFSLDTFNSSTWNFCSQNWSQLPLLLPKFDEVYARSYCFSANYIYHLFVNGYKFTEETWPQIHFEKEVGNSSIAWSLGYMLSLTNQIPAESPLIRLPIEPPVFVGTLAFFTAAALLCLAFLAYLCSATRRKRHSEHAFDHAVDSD
How it was run: (§1)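 Enzymes were transiently expressed in COS-7 cells. Crude protein extracts were made by sonication, 300g clearing at 4 °C and storage at −80 °C, with protein measured by Bradford. Extract was preincubated 3 min at 37 °C in Tris-Ringer buffer, pH 7.4. […] Activity of untransfected-cell extract was subtracted.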

NTPDase8 = target: T3, NTPDase8 (Homo sapiens, UniProt Q5MY95); test: NTPDase8 hydrolysis assay; type: in vitro ADME; conditions: 100 μM ATP (100% reference)
T3 sequence (Q5MY95 1-495): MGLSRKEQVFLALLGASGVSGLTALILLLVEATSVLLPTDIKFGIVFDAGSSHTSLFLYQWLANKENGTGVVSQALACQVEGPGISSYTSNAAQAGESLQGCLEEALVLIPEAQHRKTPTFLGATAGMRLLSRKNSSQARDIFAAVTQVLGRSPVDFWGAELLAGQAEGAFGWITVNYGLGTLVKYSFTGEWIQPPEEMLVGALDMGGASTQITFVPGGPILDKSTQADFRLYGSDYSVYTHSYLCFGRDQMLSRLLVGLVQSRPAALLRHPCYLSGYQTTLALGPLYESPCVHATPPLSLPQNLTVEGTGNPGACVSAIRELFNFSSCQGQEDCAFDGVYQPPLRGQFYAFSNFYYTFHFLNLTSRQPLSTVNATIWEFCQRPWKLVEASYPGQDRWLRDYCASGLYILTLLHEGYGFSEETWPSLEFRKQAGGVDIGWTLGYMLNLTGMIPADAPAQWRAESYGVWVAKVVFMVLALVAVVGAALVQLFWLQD
How it was run: as §1

[3] = pKa and ionization of the terminal phosphate/phosphonate; type: physicochemical; conditions: pH 7.4, terminal phosphate/phosphonate
NTPDase2 = target: T4, NTPDase2 (Homo sapiens, UniProt Q9Y5L3); test: NTPDase2 hydrolysis assay; type: in vitro ADME; conditions: 100 μM ATP (100% reference)
T4 sequence (Q9Y5L3 1-495): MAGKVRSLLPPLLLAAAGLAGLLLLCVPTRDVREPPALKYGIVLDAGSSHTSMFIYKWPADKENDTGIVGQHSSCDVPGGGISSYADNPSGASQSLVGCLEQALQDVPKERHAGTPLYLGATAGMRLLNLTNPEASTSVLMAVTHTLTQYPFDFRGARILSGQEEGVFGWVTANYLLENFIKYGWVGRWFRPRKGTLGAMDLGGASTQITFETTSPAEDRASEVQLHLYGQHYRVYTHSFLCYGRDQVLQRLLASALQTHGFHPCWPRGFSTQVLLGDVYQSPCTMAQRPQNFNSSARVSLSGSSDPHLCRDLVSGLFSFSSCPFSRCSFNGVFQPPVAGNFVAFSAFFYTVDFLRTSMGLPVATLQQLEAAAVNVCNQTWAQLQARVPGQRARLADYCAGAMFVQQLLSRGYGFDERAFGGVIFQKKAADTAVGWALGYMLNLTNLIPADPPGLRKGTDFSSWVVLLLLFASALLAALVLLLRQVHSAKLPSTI
How it was run: as §1

alkaline phosphatase, sequence (P19111 20-533): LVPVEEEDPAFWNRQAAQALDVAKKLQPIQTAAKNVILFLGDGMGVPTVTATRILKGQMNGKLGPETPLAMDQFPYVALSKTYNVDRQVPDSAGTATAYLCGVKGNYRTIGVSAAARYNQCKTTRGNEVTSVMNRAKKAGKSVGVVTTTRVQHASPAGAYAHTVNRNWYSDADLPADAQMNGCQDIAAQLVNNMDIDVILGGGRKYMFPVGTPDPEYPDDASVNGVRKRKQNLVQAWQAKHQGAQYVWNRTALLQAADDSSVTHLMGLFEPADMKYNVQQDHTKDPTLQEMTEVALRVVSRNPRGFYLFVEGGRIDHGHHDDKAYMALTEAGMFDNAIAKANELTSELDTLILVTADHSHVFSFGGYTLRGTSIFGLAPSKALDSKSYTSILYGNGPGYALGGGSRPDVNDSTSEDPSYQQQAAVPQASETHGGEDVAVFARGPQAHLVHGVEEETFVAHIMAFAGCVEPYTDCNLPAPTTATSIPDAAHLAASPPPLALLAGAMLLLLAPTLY
calf intestine alkaline phosphatase, sequence (P19111 20-533): as above

For `Nc1ncnc2c1ncn2[C@@H]1O[C@H](COP(=O)(O)OP(=O)(O)OP(=O)(O)O)[C@@H](O)[C@H]1O` [ATP], the “t1/2 in human blood serum” value [1] is listed as 3.6 h, the “hydrolysis rate by NPP3” value (human NPP3) is listed as 245 nmol nucl·min^−1·mg protein^−1 and the “degradation by alkaline phosphatase after 3 h” value [2] is listed as 96%. For the same molecule, the half-life at 2.58 mg/mL (alkaline phosphatase) was 1.4 h, the “effect on IOP (increase or reduction)” value (rabbit IOP) was “reduced” and the “hydrolysis rate by NTPDase3” value (NTPDase3) was 533 ± 42 nmol Pi·min^−1·mg protein^−1. For the same molecule, the “hydrolysis rate by NTPDase8” value (NTPDase8) was 229 ± 20 nmol Pi·min^−1·mg protein^−1, the “fraction ionized at physiological pH” value [3] was 91% and the “hydrolysis rate by NTPDase2” value (NTPDase2) was 1006 ± 60 nmol Pi·min^−1·mg protein^−1.
